The values that follow come from ChEMBL document CHEMBL3808362, “Affinity-Guided Design of Caveolin-1 Ligands for Deoligomerization” (J Med Chem, 2016).

Series [1] has as its target T1, Caveolin-1 (Homo sapiens) (UniProt Q03135).
T1 sequence (whole entry): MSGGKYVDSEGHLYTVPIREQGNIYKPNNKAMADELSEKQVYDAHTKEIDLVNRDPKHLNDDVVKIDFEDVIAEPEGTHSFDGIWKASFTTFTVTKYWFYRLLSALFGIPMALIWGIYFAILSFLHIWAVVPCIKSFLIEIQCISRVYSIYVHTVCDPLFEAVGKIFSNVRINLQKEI
As to the kind of experiment: Binding affinity to rhodamine-labeled human CAV (1 to 104 residues) expressed in Escherichia coli BL21-DE3 by SPOT screening assay. The essentials:
(§1)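 Peptides synthesized on cellulose SPOT arrays with a double β-Ala linker, screened in duplicate sheets against rhodamine-labeled protein. Sheets were washed and blocked, and SPOT fluorescence was quantified as relative apparent binding. Signal from blank linker-only SPOTs was subtracted on each sheet.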

For a further series, the target named is T2, Caveolin-1 (Homo sapiens, UniProt Q03135).
T2 sequence (Q03135 whole entry): T1 sequence (whole entry)
As to the kind of experiment: Binding affinity to human CAV (1 to 104 residues) expressed in Escherichia coli BL21-DE3 by isothermal titration calorimetric analysis. In general terms: Isothermal titration calorimetry measures the heat released or taken up as one component is titrated into another.

Series [2] has as its target T1, Caveolin-1 (Homo sapiens). As to the kind of experiment: Inhibition of oligomerization of human soluble full length variant CAV at 10 uM by dynamic light scattering analysis in presence of TCEP. The essentials: (§2)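 Soluble full-length CAV variant (CAV(FLV)) forms oligomers spontaneously. These were incubated with peptide, and particle size was measured by dynamic light scattering as average diameter and polydispersity. For line 7, incubation was under reducing conditions to disrupt the peptide's disulfide dimerization.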

The target of series [3] is T1, Caveolin-1 (Homo sapiens). As to the kind of experiment: Inhibition of oligomerization of human soluble full length variant CAV at 10 uM by dynamic light scattering analysis. In outline:
as §2

The target of series [4] is T1, Caveolin-1 (Homo sapiens). As to the kind of experiment: Inhibition of oligomerization of human soluble full length variant CAV by dynamic light scattering analysis. The essentials: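 CAV(FLV) oligomers were incubated with varied peptide concentrations. Dose dependence was followed by dynamic light scattering as the diameter of separate oligomeric peaks.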
The species entered for the next series is Gallus gallus. As to the kind of experiment: Binding affinity to rhodamine-labeled hen egg white lysozyme by SPOT screening assay. In outline: as §1
The species entered for the next series is Homo sapiens. As to the kind of experiment: Binding affinity to rhodamine-labeled casein (unknown origin) by SPOT screening assay. The essentials:
as §1

The target of the next series is Albumin (Bos taurus, UniProt P02769). As to the kind of experiment: Binding affinity to rhodamine-labeled bovine serum albumin by SPOT screening assay. The format is ADME. As to conditions: cattle, isolated protein. The essentials: as §1

The source made the active and inactive calls. No cut-off for these calls is given here. Peptide text beside a SMILES is read from it.

Albumin, sequence (P02769 whole entry): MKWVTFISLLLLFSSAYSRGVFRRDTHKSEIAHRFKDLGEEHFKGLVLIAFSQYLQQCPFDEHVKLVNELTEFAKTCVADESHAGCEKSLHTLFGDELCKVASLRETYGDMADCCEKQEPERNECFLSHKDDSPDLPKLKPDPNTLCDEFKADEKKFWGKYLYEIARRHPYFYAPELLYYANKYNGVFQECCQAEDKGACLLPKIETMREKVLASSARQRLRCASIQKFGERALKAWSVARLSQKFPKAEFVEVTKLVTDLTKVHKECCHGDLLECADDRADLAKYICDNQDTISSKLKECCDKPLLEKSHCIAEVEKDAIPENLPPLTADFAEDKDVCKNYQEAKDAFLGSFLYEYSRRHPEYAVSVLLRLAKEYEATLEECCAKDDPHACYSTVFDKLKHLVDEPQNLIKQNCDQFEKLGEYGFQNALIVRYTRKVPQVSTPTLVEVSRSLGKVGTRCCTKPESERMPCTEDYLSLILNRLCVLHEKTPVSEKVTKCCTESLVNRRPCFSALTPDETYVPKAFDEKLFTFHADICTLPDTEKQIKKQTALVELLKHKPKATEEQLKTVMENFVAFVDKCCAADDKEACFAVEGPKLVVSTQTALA

`CSCC[C@H](NC(=O)[C@H](CO)NC(=O)CNC(=O)[C@H](Cc1c[nH]c2ccccc12)NC(=O)[C@H](CCCNC(=N)N)NC(=O)[C@H](CCC(=O)O)NC(=O)[C@H](CC(C)C)NC(=O)[C@H](CCC(=O)O)NC(=O)[C@H](CCSC)NC(=O)[C@H](CC(C)C)NC(=O)[C@@H](N)CCC(=O)O)C(=O)N[C@@H](CC(C)C)C(=O)N[C@@H](CCCCN)C(=O)N[C@@H](CS)C(=O)N[C@@H](Cc1ccccc1)C(=O)O` (H-ELMELERWGSMLKCF-OH): the result in series [1] was Active.

In the case of `CC[C@H](C)[C@H](NC(=O)[C@H](CC(C)C)NC(=O)[C@H](CO)NC(=O)[C@H](Cc1cnc[nH]1)NC(=O)[C@@H](NC(=O)[C@H](CC(C)C)NC(=O)[C@H](CO)NC(=O)[C@@H](NC(=O)[C@@H](N)Cc1ccc(O)cc1)[C@@H](C)O)[C@@H](C)CC)C(=O)N[C@@H](CCC(=O)O)C(=O)N[C@@H](CCC(=O)O)C(=O)N[C@@H](CO)C(=O)N[C@@H](CCC(N)=O)C(=O)N[C@@H](CC(N)=O)C(=O)N[C@@H](CCC(N)=O)C(=O)N[C@@H](CCC(N)=O)C(=O)N[C@@H](CCC(=O)O)C(=O)N[C@@H](CCCCN)C(=O)N[C@@H](CCC(N)=O)C(=O)N[C@@H](CCC(=O)O)C(=O)N[C@@H](CCCCN)C(=O)N[C@@H](CCC(=O)O)C(=O)N[C@@H](CC(C)C)C(=O)N[C@@H](CCSC)C(=O)N[C@@H](CCC(=O)O)C(=O)N[C@@H](CC(C)C)C(=O)N[C@@H](CCC(=O)O)C(=O)N[C@@H](CCCNC(=N)N)C(=O)N[C@@H](Cc1c[nH]c2ccccc12)C(=O)NCC(=O)N[C@@H](CO)C(=O)N[C@@H](CCSC)C(=O)N[C@@H](CC(C)C)C(=O)N[C@@H](CCCCN)C(=O)N[C@@H](CS)C(=O)N[C@@H](Cc1ccccc1)C(=O)O` (H-YTSLIHSLIEESQNQQEKQEKELMELERWGSMLKCF-OH), the dissociation constant (Kd) (commonly the equilibrium constant for the complex coming apart) on Caveolin-1 was at most 155 nM.

`CSCC[C@H](NC(=O)[C@H](CO)NC(=O)CNC(=O)[C@H](Cc1c[nH]c2ccccc12)NC(=O)[C@@H](N)CCCNC(=N)N)C(=O)N[C@@H](CC(C)C)C(=O)N[C@@H](CCCCN)C(=O)N[C@@H](CS)C(=O)N[C@@H](Cc1ccccc1)C(=O)O` (H-RWGSMLKCF-OH): the result in series [1] was Active.

In the case of `CSCC[C@H](NC(=O)[C@H](Cc1c[nH]c2ccccc12)NC(=O)[C@H](CO)NC(=O)[C@@H](N)CS)C(=O)N[C@@H](CCCNC(=N)N)C(=O)N[C@@H](CC(C)C)C(=O)N[C@@H](CCCCN)C(=O)O` (H-CSWMRLK-OH), in series [2], the inhibition entry is “inactive”. In series [3], the inhibition result was “Active”. Also, the result in series [1] was Active. In addition, the inhibition entry in series [4] was “Dose-dependent effect”. For the same compound, the result in the series listed under Gallus gallus and in the series filed under Homo sapiens was inactive. Moreover, the Activity result at Albumin is on record as “Not Active”.
